Data on 32 molecules can be found in ChEMBL document CHEMBL1155086, “Synthesis and evaluation of antitubercular activity of glycosyl thio- and sulfonyl acetamide derivatives” (Bioorg Med Chem Lett, 2008).

≈ marks a conversion by molar mass, not a printed value.

Data set [1] has as its system Mycobacterium tuberculosis. Kind of data set: Antitubercular activity against Mycobacterium tuberculosis H37Rv after 4 weeks by agar dilution method. Format: functional. The settings on record: 672 h. The essentials:
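Proportion method on agar: serial twofold dilutions mixed into warm Middlebrook 7H10 agar and set as slants. Each slant surface inoculated with 10⁵ CFU of M. tuberculosis H37Rv in 10 µL, then incubated at 37 °C for 4 weeks. MIC (µg/mL) taken as the lowest concentration giving complete inhibition of colony growth. Rifampicin and isoniazid served as reference drugs.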
For orientation: In agar dilution, organisms are placed on agar that contains the substance at set levels.

The nature of data set [2]: Cytotoxicity against african green monkey Vero C1008 cells. The settings on record: chlorocebus sabaeus. Format: cell-based. In outline: (§1)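 MTS (Mosmann-type) viability assay. 10⁴ cells/well in DME with 10% foetal bovine serum plus antibiotics were pre-incubated 24 h at 37 °C, 5% CO2. Medium was then replaced with serial dilutions of compound, a standard toxic compound or DMSO, and incubated a further 24 h. MTS was added and absorbance read at 490 nm after 2 h. DMSO wells were set as 100% viability.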

Data set [3] can be described thus: Cytotoxicity against mouse bone marrow derived macrophages. Format: cell-based. The conditions noted are these: macrophage. The essentials: as §1

For orientation: MIC means the least concentration at which growth counts as inhibited.

Take `CCCCCCCCCCCCNC(=O)CS(=O)(=O)[C@@H]1O[C@H](COC(C)=O)[C@@H](OC(C)=O)[C@H](OC(C)=O)[C@H]1OC(C)=O`: the MIC in data set [1] is > 12.5 µg/mL.
With `CCCCCCCCCCCCNC(=O)CS[C@@H]1O[C@H](COC(C)=O)[C@@H](O[C@@H]2O[C@H](COC(C)=O)[C@H](OC(C)=O)[C@H](OC(C)=O)[C@H]2OC(C)=O)[C@H](OC(C)=O)[C@H]1OC(C)=O`, in data set [1], the MIC was > 12.5 µg/mL.
Same read-out and setting: with `CC(=O)OC[C@H]1O[C@@H](SCC(N)=O)[C@H](OC(C)=O)[C@@H](OC(C)=O)[C@@H]1O[C@H]1O[C@H](COC(C)=O)[C@@H](OC(C)=O)[C@H](OC(C)=O)[C@H]1OC(C)=O` the figure was > 12.5 µg/mL; with `CC(=O)OC[C@H]1O[C@@H](SCC(N)=O)[C@H](OC(C)=O)[C@@H](OC(C)=O)[C@@H]1O[C@@H]1O[C@H](COC(C)=O)[C@@H](OC(C)=O)[C@H](OC(C)=O)[C@H]1OC(C)=O`, > 12.5 µg/mL; with `CC(=O)OC[C@H]1O[C@@H](O[C@H]2[C@H](OC(C)=O)[C@@H](OC(C)=O)[C@H](SCC(N)=O)O[C@@H]2COC(C)=O)[C@H](OC(C)=O)[C@@H](OC(C)=O)[C@H]1OC(C)=O`, > 12.5 µg/mL.
The same measure, in the same setting: with `CC(=O)OC[C@H]1O[C@@H](SCC(=O)NCc2ccccc2)[C@H](OC(C)=O)[C@@H](OC(C)=O)[C@@H]1OC(C)=O` the figure was 6.25 µg/mL (≈ 12.2 µM); with `CCCCCCCCNC(=O)CS[C@@H]1O[C@H](COC(C)=O)[C@@H](OC(C)=O)[C@H](OC(C)=O)[C@H]1OC(C)=O`, > 12.5 µg/mL.
On the same count and under the same terms, next, `CC(=O)O[C@@H]1[C@@H](OC(C)=O)[C@H](OC(C)=O)CO[C@H]1S(=O)(=O)CC(N)=O`: 12.5 µg/mL (≈ 32.8 µM).
In turn, `CC(=O)OC[C@H]1O[C@@H](O[C@H]2[C@H](OC(C)=O)[C@@H](OC(C)=O)[C@H](S(=O)(=O)CC(N)=O)O[C@@H]2COC(C)=O)[C@H](OC(C)=O)[C@@H](OC(C)=O)[C@H]1OC(C)=O` registered an MIC in data set [1] of 3.12 µg/mL (≈ 4.21 µM). For the same molecule, the Activity result in data set [2] and in data set [3] was “Non-toxic” in each case.
On to `CCCCCCCCNC(=O)CS[C@@H]1O[C@H](COC(C)=O)[C@@H](O[C@@H]2O[C@H](COC(C)=O)[C@H](OC(C)=O)[C@H](OC(C)=O)[C@H]2OC(C)=O)[C@H](OC(C)=O)[C@H]1OC(C)=O`, for which the MIC in data set [1] is > 12.5 µg/mL.
Consider `CC(=O)OC[C@H]1O[C@@H](S(=O)(=O)CC(N)=O)[C@H](OC(C)=O)[C@@H](OC(C)=O)[C@H]1OC(C)=O`, for which the MIC in data set [1] came to 3.12 µg/mL (≈ 6.89 µM). For the same molecule, the Activity entry in data set [2] and in data set [3] was “Non-toxic” in each case.
On to `CC(=O)OC[C@H]1O[C@@H](S(=O)(=O)CC(N)=O)[C@H](OC(C)=O)[C@@H](OC(C)=O)[C@@H]1O[C@H]1O[C@H](COC(C)=O)[C@@H](OC(C)=O)[C@H](OC(C)=O)[C@H]1OC(C)=O`, for which, in data set [1], it took 25 µg/mL (≈ 33.7 µM) to inhibit growth (MIC).
On the same count and under the same terms, next, `CC(=O)O[C@H]1[C@H](OC(C)=O)[C@H](OC(C)=O)CO[C@H]1S(=O)(=O)CC(N)=O`: 12.5 µg/mL (≈ 32.8 µM).
`CC(=O)OC[C@H]1O[C@@H](S(=O)(=O)CC(=O)NCc2ccccc2)[C@H](OC(C)=O)[C@@H](OC(C)=O)[C@@H]1OC(C)=O` displayed an MIC in data set [1] of 6.25 µg/mL (≈ 11.5 µM). Moreover, the Activity entry in data set [2] and in data set [3] was “Non-toxic” throughout.
For `CCCCCCCCNC(=O)CS(=O)(=O)[C@@H]1OC[C@@H](OC(C)=O)[C@@H](OC(C)=O)[C@@H]1OC(C)=O`, in data set [1], the MIC is > 12.5 µg/mL.
Same read-out and setting: with `CCCCCCCCNC(=O)CS[C@@H]1OC[C@@H](OC(C)=O)[C@@H](OC(C)=O)[C@@H]1OC(C)=O` the figure was > 12.5 µg/mL.
In data set [1], `CCCCCCCCCCCCNC(=O)CS[C@@H]1OC[C@@H](OC(C)=O)[C@@H](OC(C)=O)[C@@H]1OC(C)=O` registered an MIC of 3.12 µg/mL (≈ 6.04 µM). Besides, the Activity entry in data set [2] and in data set [3] was “Non-toxic” throughout.
For `CC(=O)O[C@@H]1[C@@H](OC(C)=O)[C@H](SCC(N)=O)OC[C@H]1OC(C)=O`, the lowest concentration to inhibit growth in data set [1] (MIC) was 12.5 µg/mL (≈ 35.8 µM).
For `CC(=O)O[C@H]1[C@H](OC(C)=O)[C@H](SCC(N)=O)OC[C@H]1OC(C)=O`, the MIC in data set [1] was > 12.5 µg/mL.
On the same count and under the same terms, with `CCCCCCCCNC(=O)CS(=O)(=O)[C@@H]1O[C@H](COC(C)=O)[C@@H](OC(C)=O)[C@H](OC(C)=O)[C@H]1OC(C)=O` the figure was > 12.5 µg/mL.
As for `CC(=O)OC[C@H]1O[C@@H](SCC(N)=O)[C@H](OC(C)=O)[C@@H](OC(C)=O)[C@@H]1OC(C)=O`, the MIC in data set [1] was 3.12 µg/mL (≈ 7.42 µM). Besides, the Activity entry in data set [2] and in data set [3] was “Non-toxic” each time.
For `CC(=O)OC[C@H]1O[C@@H](SCC(N)=O)[C@@H](OC(C)=O)[C@@H](OC(C)=O)[C@@H]1OC(C)=O`, in data set [1], the MIC was 3.12 µg/mL (≈ 7.42 µM). Moreover, the Activity result in data set [2] and in data set [3] was “Non-toxic” in each case.
In the case of `CCCCCCCCNC(=O)CS(=O)(=O)[C@@H]1O[C@H](COC(C)=O)[C@@H](O[C@@H]2O[C@H](COC(C)=O)[C@H](OC(C)=O)[C@H](OC(C)=O)[C@H]2OC(C)=O)[C@H](OC(C)=O)[C@H]1OC(C)=O`, the MIC in data set [1] was > 12.5 µg/mL.
Same read-out and setting: next, `CC(=O)OC[C@H]1O[C@@H](S(=O)(=O)CC(N)=O)[C@H](OC(C)=O)[C@@H](OC(C)=O)[C@@H]1O[C@@H]1O[C@H](COC(C)=O)[C@@H](OC(C)=O)[C@H](OC(C)=O)[C@H]1OC(C)=O`: 25 µg/mL (≈ 33.7 µM); `CCCCCCCCCCCCNC(=O)CS(=O)(=O)[C@@H]1OC[C@@H](OC(C)=O)[C@@H](OC(C)=O)[C@@H]1OC(C)=O`: > 12.5 µg/mL.
Still for that read-out and setting: next, `CCCCCCCCCCCCNC(=O)CS(=O)(=O)[C@@H]1O[C@H](COC(C)=O)[C@@H](O[C@@H]2O[C@H](COC(C)=O)[C@H](OC(C)=O)[C@H](OC(C)=O)[C@H]2OC(C)=O)[C@H](OC(C)=O)[C@H]1OC(C)=O`: > 12.5 µg/mL; `CC(=O)O[C@@H]1[C@H](OC(C)=O)[C@H](OC(C)=O)CO[C@H]1SCC(N)=O`: 12.5 µg/mL (≈ 35.8 µM).
`CC(=O)O[C@@H]1[C@H](OC(C)=O)[C@H](OC(C)=O)CO[C@H]1S(=O)(=O)CC(N)=O`: inhibition of growth in data set [1] (MIC) required 6.25 µg/mL (≈ 16.4 µM). The Activity entry in data set [2] and in data set [3] was “Non-toxic” in each case.
In the case of `CCCCCCCCCCCCNC(=O)CS[C@@H]1O[C@H](COC(C)=O)[C@@H](OC(C)=O)[C@H](OC(C)=O)[C@H]1OC(C)=O`, the MIC in data set [1] was > 12.5 µg/mL.
Still for that read-out and setting: with `CC(=O)OC[C@H]1O[C@@H](S(=O)(=O)CC(N)=O)[C@@H](OC(C)=O)[C@@H](OC(C)=O)[C@@H]1OC(C)=O` the figure was > 12.5 µg/mL.
`CC(=O)OC[C@H]1O[C@@H](S(=O)(=O)CC(N)=O)[C@H](OC(C)=O)[C@@H](OC(C)=O)[C@@H]1OC(C)=O` yielded a minimal inhibitory concentration (MIC) in data set [1] of 3.12 µg/mL (≈ 6.89 µM). The Activity result in data set [2] and in data set [3] was “Non-toxic” throughout.
`CC(=O)OC[C@H]1O[C@@H](SCC(N)=O)[C@H](OC(C)=O)[C@@H](OC(C)=O)[C@H]1OC(C)=O` yielded an MIC in data set [1] of 1.56 µg/mL (≈ 3.7 µM). In addition, the Activity result in data set [2] and in data set [3] was “Non-toxic” in each case.
